From PubChem
Hits are enriched below; roughly 3.5% of the tested compounds scored in any of these assays.
RGS4 block = inhibitors of human RGS4. P49798. HEK293 M3R/RGS4 inducible, Fluo-4 calcium flux; stronger effect = higher value; triggered by carbachol at its EC20. B-score at 10 µM. 310,000 compounds, 0.45% hits;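 active means B-score, a plate-corrected calcium signal, over three deviations above library mean, with baseline fluorescence within five deviations of library mean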;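 further: RGS4 expression induced by doxycycline in cells with stable M3 receptor; B-score is computed from the integrated fluorescence ratio over baseline after carbachol; higher B-score means a larger calcium signal and so more RGS4 inhibition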
Target sequence (P49798 whole entry, looked up): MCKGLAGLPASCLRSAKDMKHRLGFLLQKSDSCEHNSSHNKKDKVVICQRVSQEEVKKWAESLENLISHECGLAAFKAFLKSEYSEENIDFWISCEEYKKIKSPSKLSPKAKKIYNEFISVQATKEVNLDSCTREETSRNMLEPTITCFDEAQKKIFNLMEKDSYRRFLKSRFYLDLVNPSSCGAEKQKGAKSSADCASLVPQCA
MrgX1 ag = human MrgX1 receptor agonism, primary screen. B-score at 10 µM. Q96LB2. MrgX1-HEK293 cells, Fluo-4 calcium fluorescence, agonist mode; stronger effect = higher value. 310,000 compounds, 0.44% hits;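 active means calcium response B-score plate-corrected fluorescence ratio at least 3 library SD, with starting fluorescence B-score inside 5 SD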
Target sequence (Q96LB2 whole entry, looked up): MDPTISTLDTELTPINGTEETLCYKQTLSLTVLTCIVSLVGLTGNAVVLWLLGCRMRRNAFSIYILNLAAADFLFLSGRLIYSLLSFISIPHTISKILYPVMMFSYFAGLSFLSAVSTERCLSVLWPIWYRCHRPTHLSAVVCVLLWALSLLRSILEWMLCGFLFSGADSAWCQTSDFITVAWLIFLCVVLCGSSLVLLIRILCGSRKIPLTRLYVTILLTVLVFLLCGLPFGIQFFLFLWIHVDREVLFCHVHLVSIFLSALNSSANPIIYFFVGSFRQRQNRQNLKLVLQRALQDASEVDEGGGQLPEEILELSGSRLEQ
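Material: MrgX1-expressing HEK293 cells / Dosing: compound as first of three additions / Incubation: overnight seeding, then 1 h dark dye loading / Signal: Fluo-4 NW calcium fluorescence / Evaluation: B-scored fluorescence response ratio / Benchmarks: positive and negative control wells on each plate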
RGS4 pot = RGS4 potentiation or activation; HEK293 M3R/inducible RGS4, carbachol calcium flux Fluo4; stronger effect = lower value; B-score at 10 µM; 310,000 compounds, 0.92% hits; AID 463111;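 active means B-score of the integrated calcium signal more than 4 SD below the library mean, with starting fluorescence not abnormally high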;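 further: negative B-score means reduced calcium response which marks RGS4 activation or potentiation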
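Material: M3R-expressing HEK293 line, RGS4 induced by doxycycline | Schedule: Overnight RGS4 induction, 30 min dye load 37 °C, 20 min compound RT | Measured by: Fluo4 fluorescence kinetic imaging of calcium | Read-out: Integrated calcium ratio converted to B score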
MrgX1 PAM = allosterically activates human MrgX1 receptor signaling. MrgX1-HEK293, Fluo-4 calcium flux, FDSS; stronger effect = higher value. B-score at 10 µM. 310,000 compounds, 0.63% hits;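 active means plate-corrected calcium response at least 3 library SD above typical, normal starting fluorescence, not activating the receptor alone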;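 further: compound read alongside a low EC10 to EC30 dose of BAM8-22 agonist; peak minus trough fluorescence over baseline measured at the second addition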
MrgX1 antag = human MrgX1 receptor antagonism, primary screen; MRGX1-HEK293 calcium flux, Fluo-4, BAM8-22 antagonism; stronger effect = lower value; B-score at 10 µM; 310,000 compounds, 1.3% hits; AID 588676;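 active means calcium-response B-score plate-corrected more than 3 library SD below zero, starting fluorescence within 5 deviations, no agonist response on first addition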;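 further: peak minus trough fluorescence over baseline after final BAM8-22 challenge near maximal dose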
MrgX1 antag conf = reconfirmed antagonist of human MrgX1 receptor signaling | shares compounds with MrgX1 antag | MrgX1-HEK293, BAM8-22 calcium flux, Fluo-4; stronger effect = lower value | remaining BAM8-22 calcium response % of control (stronger effect = lower value), % at 10 µM | 2,300 compounds, 19% hits | AID 602420;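 active means remaining agonist calcium response no higher than 100% minus 3 SD of agonist-only control wells, with starting fluorescence near control levels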;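 further: agonist BAM8-22 given at a near maximal EC90 to ECmax level; peak minus minimum fluorescence divided by baseline after agonist addition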
HEK293 Ca flux = MrgX1 antagonist counter-screen hit in parental HEK293 cells; fluorescence ratio F(max-min)/F0 at 10 µM; 4,000 compounds, 2% hits; shares compounds with MrgX1 antag; Fluo-4 calcium fluorescence, FDSS; AID 624111;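 active means duplicate-averaged calcium fluorescence ratio at least three times the standard deviation of buffer wells, a nonspecific response in parental cells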
HEK293 Ca counter = activity in parental HEK293 cells without MrgX1. parental HEK293 calcium flux, Fluo-4 fluorescence ratio; stronger effect = higher value. 4,000 compounds, 0.4% hits. shares compounds with MrgX1 antag. fluorescence ratio F(max-min)/F0 at 10 µM. AID 624114;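 active means calcium fluorescence ratio, averaged over duplicates, at least 3 SD of the buffer-well ratio, meaning a nonspecific response in receptor-free cells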;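 further: untransfected parental HEK293 lacking MrgX1 used as counterscreen for MrgX1 allosteric activators; fluorescence change taken during the second addition on a kinetic imager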
HEK293 Ca cntr2 = counter-screen for MrgX1 activators: effect in parental HEK293 cells | shares compounds with MrgX1 antag | Fluo-4 calcium fluorescence (FDSS); stronger effect = higher value | fluorescence ratio F(max-min)/F0 at 10 µM | 4,000 compounds, 8.7% hits | AID 624115;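 active means calcium fluorescence ratio at least three times the spread of buffer wells, meaning a non-specific response in parental cells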
An asterisk follows results filed as active.

What do the screens show for `O=C(CSC1=NCCS1)N1CCN(c2ccc(Cl)cc2)CC1`?
RGS4 block: inactive; MrgX1 ag: inactive; RGS4 pot: inactive; MrgX1 PAM: inactive; MrgX1 antag: -6.3*; MrgX1 antag conf: inactive; HEK293 Ca flux: inactive; HEK293 Ca counter: inactive; HEK293 Ca cntr2: inactive

What do the screens show for `CCOC(=O)Cc1csc(NC(=O)COc2cc(C)cc(C)c2)n1`?
RGS4 block: inactive; MrgX1 ag: inactive; RGS4 pot: inactive; MrgX1 PAM: inactive; MrgX1 antag: inactive

How did O=C(CSc1nnc(CNC(=O)c2ccccc2)o1)NCc1ccccc1Cl do in these assays?
RGS4 block: inactive; MrgX1 ag: inactive; RGS4 pot: inactive; MrgX1 PAM: inactive; MrgX1 antag: -6.6*; MrgX1 antag conf: inactive; HEK293 Ca flux: inactive; HEK293 Ca counter: inactive; HEK293 Ca cntr2: inactive

Results for Nc1ccc(C(=O)O)c(O)c1 ?
RGS4 block: inactive; MrgX1 ag: inactive; RGS4 pot: inactive; MrgX1 PAM: inactive; MrgX1 antag: inactive

How did Fc1ccccc1NC(=S)Nc1ccc(Br)cc1 do in these assays?
RGS4 block: inactive; MrgX1 ag: inactive; RGS4 pot: inactive; MrgX1 PAM: inactive; MrgX1 antag: -6.1*; MrgX1 antag conf: 71%*; HEK293 Ca flux: inactive; HEK293 Ca counter: inactive; HEK293 Ca cntr2: inactive

What do the screens show for `COc1cc(OC)cc(-c2nnc(SCC(=O)N(C(C)C)C(C)C)o2)c1`?
RGS4 block: inactive; MrgX1 ag: inactive; RGS4 pot: inactive; MrgX1 PAM: inactive; MrgX1 antag: inactive

Results for Cn1cc(Cl)c(C(=O)NC2CCCCCC2)n1 ?
RGS4 block: inactive; MrgX1 ag: inactive; RGS4 pot: inactive; MrgX1 PAM: inactive; MrgX1 antag: inactive

What do the screens show for `Nc1nonc1-c1noc(N2CCCCC2)n1`?
RGS4 block: inactive; MrgX1 ag: inactive; RGS4 pot: inactive; MrgX1 PAM: inactive; MrgX1 antag: -5.5*; MrgX1 antag conf: 85%*; HEK293 Ca flux: inactive; HEK293 Ca counter: inactive; HEK293 Ca cntr2: inactive

Results for O=C1CC(N2CCN(Cc3ccc(Cl)cc3)CC2)C(=O)N1CCc1ccccc1 (stereo unspecified) ?
RGS4 block: inactive; MrgX1 ag: inactive; RGS4 pot: inactive; MrgX1 PAM: inactive; MrgX1 antag: inactive

How did COc1ccc(CC2(CO)CCN(C(C)Cc3ccc(Cl)cc3)CC2)cc1 (stereo unspecified) do in these assays?
RGS4 block: inactive; MrgX1 ag: inactive; RGS4 pot: inactive; MrgX1 PAM: inactive; MrgX1 antag: inactive

How did COc1cccc(Nc2ncnc3sccc23)c1 do in these assays?
RGS4 block: inactive; MrgX1 ag: inactive; RGS4 pot: inactive; MrgX1 PAM: inactive; MrgX1 antag: inactive

What do the screens show for `Cc1cc(C)cc(OCc2ccc(C(=O)NN)o2)c1`?
RGS4 block: inactive; MrgX1 ag: inactive; RGS4 pot: inactive; MrgX1 PAM: inactive; MrgX1 antag: inactive

How did Clc1nc(NCc2cccnc2)nc(N2CCOCC2)n1 do in these assays?
RGS4 block: inactive; MrgX1 ag: inactive; RGS4 pot: inactive; MrgX1 PAM: inactive; MrgX1 antag: inactive

What do the screens show for `CC(=O)Nc1ccccc1Nc1nc(NCCO)nc(N2CCCC2)n1`?
RGS4 block: inactive; MrgX1 ag: inactive; RGS4 pot: inactive; MrgX1 PAM: inactive; MrgX1 antag: -8.3*; MrgX1 antag conf: inactive; HEK293 Ca flux: inactive; HEK293 Ca counter: inactive; HEK293 Ca cntr2: inactive

What do the screens show for `CCNc1ccc2noc3c2c1C(=O)c1ccccc1-3`?
RGS4 block: inactive; MrgX1 ag: inactive; RGS4 pot: inactive; MrgX1 PAM: inactive; MrgX1 antag: -4.8*; MrgX1 antag conf: inactive; HEK293 Ca flux: 0.58*; HEK293 Ca counter: inactive; HEK293 Ca cntr2: inactive

What do the screens show for `CCOC(=O)CNC(=O)CSc1ccc(-c2nc3ccccc3[nH]2)cn1`?
RGS4 block: inactive; MrgX1 ag: inactive; RGS4 pot: inactive; MrgX1 PAM: inactive; MrgX1 antag: -4.8*; MrgX1 antag conf: inactive; HEK293 Ca flux: inactive; HEK293 Ca counter: inactive; HEK293 Ca cntr2: inactive

Results for COc1cc(NC(=O)C2CSC3(C)CCC(=O)N23)c(OC)cc1Cl (stereo unspecified) ?
RGS4 block: inactive; MrgX1 ag: inactive; RGS4 pot: inactive; MrgX1 PAM: inactive; MrgX1 antag: -7.8*; MrgX1 antag conf: 83%*; HEK293 Ca flux: inactive; HEK293 Ca counter: inactive; HEK293 Ca cntr2: inactive

Results for Cc1ccc2oc(C(=O)Nc3nonc3C)c(C)c2c1 ?
RGS4 block: inactive; MrgX1 ag: inactive; RGS4 pot: inactive; MrgX1 PAM: inactive; MrgX1 antag: inactive

What do the screens show for `Cc1ccc(Sc2ncccc2NC(=O)c2ccccc2Cl)cc1`?
RGS4 block: inactive; MrgX1 ag: inactive; RGS4 pot: inactive; MrgX1 PAM: inactive; MrgX1 antag: inactive

How did CN(C)/C=C/C(=O)c1ccccc1OCc1cnc(Cl)s1 do in these assays?
RGS4 block: inactive; MrgX1 ag: inactive; RGS4 pot: inactive; MrgX1 PAM: inactive; MrgX1 antag: inactive

Results for COc1ccc(OCC(=O)Nc2cccc(C(C)=O)c2)cc1 ?
RGS4 block: inactive; MrgX1 ag: inactive; RGS4 pot: inactive; MrgX1 PAM: inactive; MrgX1 antag: -6.3*; MrgX1 antag conf: inactive; HEK293 Ca flux: inactive; HEK293 Ca counter: inactive; HEK293 Ca cntr2: inactive

Results for CN1C(=O)CC(N2CCN(CC(N)=O)CC2)C1=O (stereo unspecified) ?
RGS4 block: inactive; MrgX1 ag: inactive; RGS4 pot: inactive; MrgX1 PAM: inactive; MrgX1 antag: -5.6*; MrgX1 antag conf: inactive; HEK293 Ca flux: inactive; HEK293 Ca counter: inactive; HEK293 Ca cntr2: inactive
